Calls of active or inactive are those of the source. Unless noted, no cut-off for these calls is given here.
Columns and labels:
Plasma = test: Cmax in C57BL/6 mouse plasma at 50 mg/kg, ip; format: ADME, organism-based; design: dose 50 mg/kg, route intraperitoneal; conditions: in vivo
In short: (§1)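 Male C57BL/6 mice, 18−26 g, given a single ip dose of 50 mpk in 20% PEG 400 + 80% (20% HP-β-CD). Plasma, brain and liver were sampled, and brain and liver were homogenized in 3 volumes of PBS pH 7.4 (dilution factor 4). Analysis was by LC−MS/MS. Mean profiles N = 3.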

Liver [1] = test: Half life in C57BL/6 mouse liver at 50 mg/kg, ip; format: ADME, organism-based; design: dose 50 mg/kg, route intraperitoneal; conditions: in vivo; in short: as §1
Liver [2] = test: Ratio of AUClast in liver to AUClast in plasma in C57BL/6 mouse at 50 mg/kg, ip; format: ADME, organism-based; design: dose 50 mg/kg, route intraperitoneal; conditions: other tissue; in short: as §1
Liver [3] = test: AUC (infinity) in C57BL/6 mouse liver at 50 mg/kg, ip; format: ADME, organism-based; design: time infinity, dose 50 mg/kg, route intraperitoneal; conditions: in vivo; in short: as §1
[4] = Activation of alpha-galactosidase using 4-MU-alpha-galactose as substrate
Liver [5] = test: Tmax in C57BL/6 mouse liver at 50 mg/kg, ip; format: ADME, organism-based; design: dose 50 mg/kg, route intraperitoneal; conditions: in vivo; in short: as §1
Liver [6] = test: AUClast in C57BL/6 mouse liver at 50 mg/kg, ip; format: ADME, organism-based; design: time 0 - last, dose 50 mg/kg, route intraperitoneal; conditions: in vivo; in short: as §1
Homo sapiens = species on record: Homo sapiens; test: Activation of Glucocerebrosidase N370S/N370S mutant translocation to lysosome in Gaucher patient dermal fibroblasts at 5 uM incubated for 6 days by LAMP2 co-localization-based laser scanning confocal microscopic analysis relative to vehicle-treated control
Liver [7] = test: Cmax in C57BL/6 mouse liver at 50 mg/kg, ip; format: ADME, organism-based; design: dose 50 mg/kg, route intraperitoneal; conditions: in vivo; in short: as §1
[8] = Ratio of AUClast in brain to AUClast in plasma in C57BL/6 mouse at 50 mg/kg, ip; format: ADME, organism-based; design: dose 50 mg/kg, route intraperitoneal; in short: as §1
[9] = test system: T1, Lysosomal acid glucosylceramidase (Homo sapiens), P04062 [N409S]; test: Activation of glucocerebrosidase N370S mutant in Gaucher patient spleen homogenates using 4-methylumbelliferone-Glc as substrate assessed as half-maximal activation concentration incubated for 5 mins prior to substrate addition measured after 30 to 45 mins by fluorimetric analysis; format: tissue-based
T1 sequence (whole entry): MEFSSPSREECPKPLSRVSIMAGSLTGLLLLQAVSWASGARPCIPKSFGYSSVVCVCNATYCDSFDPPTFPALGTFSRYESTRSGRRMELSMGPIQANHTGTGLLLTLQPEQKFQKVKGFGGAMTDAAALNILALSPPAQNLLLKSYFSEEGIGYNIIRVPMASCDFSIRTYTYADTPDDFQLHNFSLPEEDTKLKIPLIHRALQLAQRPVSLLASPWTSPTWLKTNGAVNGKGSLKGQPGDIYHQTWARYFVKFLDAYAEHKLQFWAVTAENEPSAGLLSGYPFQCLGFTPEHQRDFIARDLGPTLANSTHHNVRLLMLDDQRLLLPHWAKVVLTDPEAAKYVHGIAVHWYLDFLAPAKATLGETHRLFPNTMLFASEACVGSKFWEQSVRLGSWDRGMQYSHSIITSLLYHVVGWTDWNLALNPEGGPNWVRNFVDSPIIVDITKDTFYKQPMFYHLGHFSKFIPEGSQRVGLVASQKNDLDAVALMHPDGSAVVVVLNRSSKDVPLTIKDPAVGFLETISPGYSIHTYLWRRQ
In short: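 Spleen homogenate (27 μg final) in pH 5 citrate/phosphate buffer with KCl, NaCl, MgCl₂ and 0.01% Tween-20. Compound was titrated 0.5 nM to 58 μM and preincubated 5 min at room temperature. Reaction used 1 mM 4MU-Glc for 30−45 min at 37 °C and was stopped with NaOH/glycine pH 10. Read-out was fluorescence at Ex 365/Em 440 nm. AC₅₀ is the average of N = 2.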

[10] = Cytotoxicity against human dermal fibroblasts expressing GCase L444P/L444P mutant at 5 uM after 6 days; format: cell-based; conditions: fibroblast, 144 h
In short: (§2)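 Fibroblasts of the stated genotype were seeded at 5000 cells/well. After 1 day they were switched to OPTI-MEM with 5% FBS and treated 6 days with compound. Viability was read by CellTiter-Glo luminescence on a parallel plate.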

[11] = test system: T1, Lysosomal acid glucosylceramidase (Homo sapiens), P04062 [N409S]; test: Activation of Glucocerebrosidase N370S/N370S mutant translocation to lysosome in Gaucher patient dermal fibroblasts incubated for 6 days by LAMP2 colocalization-based laser scanning confocal microscopic analysis relative to vehicle-treated control
In short: (§3)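 N370S/N370S Gaucher dermal fibroblasts were treated 6 days at 1, 5 or 25 μM, with DMSO vehicle control. Cells were fixed in 3% paraformaldehyde, permeabilized with Triton-X and stained with anti-GCase R386 (Alexa555), anti-LAMP-2 (Alexa488) and DAPI. Confocal imaging used constant laser settings, scoring GCase/LAMP-2 colocalization.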

Brain [12] = test: Tmax in C57BL/6 mouse brain at 50 mg/kg, ip; format: ADME, organism-based; design: dose 50 mg/kg, route intraperitoneal; conditions: in vivo; in short: as §1
Brain [13] = test: AUC (infinity) in C57BL/6 mouse brain at 50 mg/kg, ip; format: ADME, organism-based; design: dose 50 mg/kg, route intraperitoneal, time infinity; conditions: in vivo; in short: as §1
[14] = Cytotoxicity against human dermal fibroblasts expressing GCase N370S/N370S mutant at 5 uM after 6 days; format: cell-based; conditions: fibroblast, 144 h; in short: as §2
Caco-2 = test: Efflux ratio of apparent permeability from basal to apical to apical to basal side of human Caco2 cells after 2 hrs; format: ADME, cell-based; conditions: caco-2, 2 h
In short: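 Caco-2 monolayers were grown 3 weeks, with integrity checked by Lucifer yellow. Compound was added apically (pH 6.5 HBSS/HEPES/glucose buffer) or basolaterally (pH 7.4) and incubated 2 h. Transfer was quantified by LC−MS/MS and expressed as P_app. Efflux ratio is P_app B→A over A→B.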

[15] = test system: T1, Lysosomal acid glucosylceramidase (Homo sapiens), P04062 [N409S]; test: Activation of Glucocerebrosidase N370S/N370S mutant translocation to lysosome in Gaucher patient dermal fibroblasts at 5 uM incubated for 6 days by LAMP2 colocalization-based laser scanning confocal microscopic analysis relative to vehicle-treated control; in short: as §3
[16] = test system: T1, Lysosomal acid glucosylceramidase (Homo sapiens), P04062 [N409S]; test: Activation of glucocerebrosidase N370S mutant using 4-methylumbelliferone-beta-Glc as substrate incubated for 5 mins prior to substrate addition measured after 30 to 45 mins by HPLC analysis
In short: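 N370S/N370S patient spleen homogenate at 140 μg/well. Compound was tested at 9 concentrations, 1:2 dilutions from 50 μM. Substrate was 2 mM 4MU-Glc or the C12-BODIPY substrate at 25 μM; other conditions as the plate assay. Stopped reactions were separated on C18 HPLC with fluorescence detection: 4MU at 365/440 nm, C12-BODIPY-Cer at 506/540 nm.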

[17] = test system: T1, Lysosomal acid glucosylceramidase (Homo sapiens), P04062 [N409S]; test: Activation of wild type glucocerebrosidase translocation to lysosome in human dermal fibroblast isolated from N370S carrier incubated for 6 days by LAMP2 co-localization-based laser scanning confocal microscopic analysis relative to vehicle-treated control
[18] = Cytotoxicity against human dermal fibroblasts expressing wild type GCase at 5 uM after 6 days; format: cell-based; conditions: fibroblast, 144 h; in short: as §2

## C#Cc1ccc(NC(=O)c2cnn3c(C)cc(C)nc23)cc1
Plasma
  Cmax: 1.03 µM
Liver [1]
  t1/2: 1730 min
Liver [2]
  Ratio AUC: 12512%
Liver [3]
  AUC: 105000 ng·h/mL
[4]
  Activity: inactive
Liver [5]
  Tmax: 15 min
Liver [6]
  AUClast: 54300 ng·h/mL
Homo sapiens
  Activity: Active
Liver [7]
  Cmax: 17.3 µM
[8]
  Ratio AUC: 290%
[9]
  Activity: 0.36 µM
[10]
  Activity: Non-toxic
[11]
  Activity: Active
Brain [12]
  Tmax: 15 min
Brain [13]
  AUC: 1390 ng·h/mL
[14]
  Activity: Non-toxic
Caco-2
  Ratio: 0.3
[15]
  Activity: Active
[16]
  Activity: Dose-dependent effect
[17]
  Activity: Active
[18]
  Activity: Non-toxic

— ChEMBL document CHEMBL2169863, “Discovery, structure-activity relationship, and biological evaluation of noninhibitory small molecule chaperones of glucocerebrosidase” (J Med Chem, 2012)
